From ChEMBL document CHEMBL1128592, “Phenethylthiazolethiourea (PETT) compounds, a new class of HIV-1 reverse transcriptase inhibitors. 1. Synthesis and basic structure-activity relationship studies of PETT analogs” (J Med Chem, 1995)

What was measured:
[1] = target: Human immunodeficiency virus type 1 reverse transcriptase (Human immunodeficiency virus 1) (UniProt Q72547); assay: Concentration which reduced the cytopathic effect of HIV-1 in MT-4 infected cells; type: functional, cell-based
Method in brief: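 MT4 cells at 2 × 10⁵ cells/mL in RPMI 1640 with 10% FCS, penicillin and streptomycin (2 × 10⁴ cells/well). Compounds added from DMSO stocks diluted in medium (final DMSO ≤1%), then HIV-1 IIIB at 10 TCID₅₀/well. After 6 days in CO₂, surviving cells read by XTT. ED₅₀ is the concentration reducing virus cytopathic effect, mean of at least two experiments.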

[2] = target: Human immunodeficiency virus type 1 reverse transcriptase (Human immunodeficiency virus 1, UniProt Q72547); assay: Inhibition of HIV-1 reverse transcriptase using rCdG as template and dGTP as substrate
[3] = Concentration which reduced the viability of the uninfected MT-4 cells to 50% compared to untreated control cells; settings: MT4

SMILES	ED50 [1] [nM]	IC50 [2] [nM]	CD50 [3] [µM]
S=C(NCCc1ccccn1)Nc1ccc(Br)cn1	20	–	–
CN(CCc1ccccc1)/C(S)=N\c1nccs1	> 10000	> 10000	29
COc1ccc(Br)cc1CCNC(=S)Nc1nccs1	50	30	94
CCc1csc(NC(=S)NCCc2c(F)cccc2F)n1	80	5.5	> 305
Cn1cccc1CC/N=C(\S)Nc1nccs1	> 10000	1900	143
[N-]=[N+]=Nc1ccccc1CC/N=C(\S)Nc1nccs1	100	–	92
O=C(NCCc1ccccc1)Nc1nccs1	> 10000	> 10000	113
CC(C/N=C(\S)Nc1nccs1)c1ccccc1 (stereo unspecified)	1200	–	108
N#Cc1csc(NC(=S)NCCc2ccccc2)n1	200	200	–
Cc1ccnc2c1NC(=O)c1cccnc1N2C1CC1	150	–	–
Cc1ccc(NC(=S)NCCc2ccccn2)nc1	300	50	73
Fc1ccc(CCNC(=S)Nc2nccs2)cc1	3300	1000	78
Cc1csc(NC(=S)NCCc2ccccc2)n1	400	100	> 360
Oc1ccccc1CCNC(=S)Nc1nccs1	4000	1100	100
S=C(NCCc1ccccc1)Nc1cc[nH]n1	> 10000	> 10000	122
[N-]=[N+]=Nc1ccccc1CCNC(=S)Nc1nccs1	–	30	–
CC(C)=CCN1Cc2cc(Cl)cc3[nH]c(=S)n(c23)C[C@@H]1C	250	200	–

SMILES	ED50 [1] [nM]	IC50 [2] [nM]	CD50 [3] [µM]
CCc1csc(NC(=S)NCCc2ccccc2)n1	700	600	> 340
S=C(NCCc1ccccc1)Nc1ncccc1Br	> 10000	> 10000	297
S=C(NCc1ccccc1)Nc1nccs1	> 10000	1200	120
CCOC(=O)c1csc(NC(=S)NCCc2ccccc2)n1	500	200	60
COc1ccccc1CCNC(=S)Nc1nccs1	400	40	102
COc1cccc(F)c1CCNC(=S)Nc1nccs1	300	10	51
Fc1ccccc1CCNC(=S)Nc1nccs1	100	60	75
CC(Cc1ccccc1)/N=C(\S)Nc1nccs1 (stereo unspecified)	> 10000	> 10000	87
S=C(NCCCc1ccccc1)Nc1nccs1	> 10000	4500	> 360
COc1cccc(OC)c1CCNC(=S)Nc1nccs1	90	90	37
COc1ccc(OC)c(CCNC(=S)Nc2nccs2)c1	400	200	86
S=C(NCCc1ccccc1)Nc1ccccn1	200	20	–
Fc1cccc(CCNC(=S)Nc2nccs2)c1	250	150	78
CCc1cc(NCc2nc3c(Cl)ccc(Cl)c3o2)c(O)nc1C [L-697661]	65	100	114
O=[N+]([O-])c1ccccc1CCNC(=S)Nc1nccs1	1100	150	123
COc1ccc(CCNC(=S)Nc2nccs2)cc1	5500	350	68
COc1cccc(CCNC(=S)Nc2nccs2)c1	600	150	143
